Results of several laboratories.
RPS6KA1: Ribosomal protein S6 kinase alpha-1 (RPS6KA1, Homo sapiens, UniProt Q15418)
RPS6KA1 C-terminal kinase domain: Ribosomal protein S6 kinase alpha-1, C-terminal kinase domain (RPS6KA1, Homo sapiens, UniProt Q15418)

With Cn1cc(-c2cccc(N3CCc4c(sc5c4CC(C)(C)C5)C3=O)c2CO)cc(Nc2ccncn2)c1=O the inhibition was -1% (RPS6KA1; enzyme activity, inhibitor; 1 µM).
For C#Cc1n[nH]c2c(-c3cn([C@@H](C)c4ccccn4)c(=O)[nH]c3=O)cc(F)cc12, the inhibition was 7.4% (RPS6KA1; enzyme activity, inhibitor; 0.1 µM).
Nc1ncc(-c2nc(N3CCOCC3)nc(N3CCOCC3)n2)c(C(F)F)n1 gave a remaining binding of 88% (RPS6KA1 C-terminal kinase domain; binding, competition with immobilised ligand; 10 µM).
CC(C)(C)c1cc(C=C(C#N)C#N)cc(Br)c1O gave a remaining activity of 104% (RPS6KA1; enzyme activity, inhibitor; 0.5 µM).
Cc1nn(C)cc1-c1nc2c(N3CCN(Cc4ccc(Cl)cc4)CC3)c(Cl)cnc2[nH]1 has a remaining binding of 100% (Ribosomal protein S6 kinase alpha-1, N-terminal kinase domain (RPS6KA1, Homo sapiens, UniProt Q15418); binding, competition with immobilised ligand; 1 µM).
For N#CC1(c2ccccn2)CCN(Cc2cc(C(=O)O)c(=O)n3ccccc23)CC1, the remaining binding was 100% (RPS6KA1 C-terminal kinase domain; cell-free assay, competition with immobilised ligand; 1 µM).
Cn1cc(-c2cc(F)cc(N3CCn4c(cc5c4CCCC5)C3=O)c2CO)cc(Nc2ccc(N3CCN(C4COC4)CC3)cn2)c1=O gave an inhibition of 0% (RPS6KA1; enzyme activity, inhibitor; 0.1 µM).
O=c1[nH]c2ccccc2n1C1CCN(Cc2ccc(-c3[nH]c4cc5ncnc5cc4nc3-c3ccccc3)cc2)CC1 has a remaining signal of 101% (RPS6KA1; cell-free assay; 0.5 µM).
The inhibition of C#Cc1n[nH]c2c(-c3cn([C@@H](C)c4ccccc4)c(=O)[nH]c3=O)cc(F)cc12 is reported as 6.2% (RPS6KA1; enzyme activity, inhibitor; 0.1 µM).
Cn1cncc1[C@@](O)(COc1ccc(C#N)cc1-c1ccc(OC(F)(F)F)cc1)c1ccc(C#N)cc1 has a remaining binding of 100% (RPS6KA1 C-terminal kinase domain; cell-free assay, competition with immobilised ligand; 1 µM).
